m-calpain inh: calpain II (pig) inhibition; purified calpain II, fluorogenic peptide substrate, 30 min; inhibition, % at 16 µM; 220,000 tested, 0.37% active; AID 1236;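 active means inhibition above about 50%, limit read from the data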
Thrombin inh: thrombin (human) inhibition | alpha-thrombin, Boc-VPR-AMC fluorogenic substrate cleavage | inhibition, % at 5 µM | P00734 | 220,000 tested, 0.26% active;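 active means inhibition at or above 40%; inactive means inhibition below 40%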;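 further: 0% = enzyme with no compound and 100% = wells without enzyme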
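Test system: human alpha-thrombin protein / Dosing: one concentration per compound, 5 µM, with 0.2% DMSO / Medium: pH 7.5 Tris-saline with Tween 20 / Benchmarks: no-compound enzyme wells and no-enzyme blanks / Read-out basis: percent inhibition of thrombin substrate cleavage / Timing: reaction at room temperature / Measured by: fluorescence, ex 355 nm, em 460 nm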
KLK5 inh: kallikrein 5 (human) inhibition; Q9Y337; recombinant hK5, fluorogenic AMC substrate cleavage; AID 873; 210,000 tested, 0.59% active; inhibition, % at 5 µM;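 active means inhibition of 40% or more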;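 further: 0% = enzyme controls without compound and 100% = no-enzyme blanks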
Furin inhibitor: human furin inhibition; P09958; purified furin, fluorogenic substrate cleavage; inhibition, % at 20 µM or 30 µM; 220,000 tested, 0.061% active; in the data active means inhibition above about 25%
FXIIa inh 1536: factor XIIa (human) inhibition. 220,000 tested, 0.3% active. P00748. purified FXIIa, Boc-QGR-AMC fluorogenic substrate, 2 h. inhibition, % at 5 µM; in the data active means inhibition above about 40%;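 further: 0% = enzyme with no compound and 100% = blank without enzyme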
FXIa inh: inhibitors of human coagulation factor XIa. P03951. purified FXIa, Boc-Glu-Ala-Arg-AMC fluorogenic substrate. inhibition, % at 5 µM. 220,000 tested, 0.14% active. AID 798;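 active means inhibition of at least 40%; inactive means inhibition below 40%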;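 further: fluorescence of freed AMC excited at 355 nm; 0% = enzyme without compound and 100% = no enzyme blank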
Target sequence (P03951 19-387 limits assumed): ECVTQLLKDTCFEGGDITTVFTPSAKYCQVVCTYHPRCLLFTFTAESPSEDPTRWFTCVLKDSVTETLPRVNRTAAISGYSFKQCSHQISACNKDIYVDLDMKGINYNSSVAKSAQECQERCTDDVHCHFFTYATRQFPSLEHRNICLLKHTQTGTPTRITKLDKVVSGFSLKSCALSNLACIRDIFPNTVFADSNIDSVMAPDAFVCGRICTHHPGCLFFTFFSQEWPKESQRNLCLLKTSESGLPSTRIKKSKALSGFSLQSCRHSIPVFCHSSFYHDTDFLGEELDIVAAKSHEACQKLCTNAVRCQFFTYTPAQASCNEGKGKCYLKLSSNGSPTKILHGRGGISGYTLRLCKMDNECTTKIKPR
Target sequence (P03951 388-625 limits assumed): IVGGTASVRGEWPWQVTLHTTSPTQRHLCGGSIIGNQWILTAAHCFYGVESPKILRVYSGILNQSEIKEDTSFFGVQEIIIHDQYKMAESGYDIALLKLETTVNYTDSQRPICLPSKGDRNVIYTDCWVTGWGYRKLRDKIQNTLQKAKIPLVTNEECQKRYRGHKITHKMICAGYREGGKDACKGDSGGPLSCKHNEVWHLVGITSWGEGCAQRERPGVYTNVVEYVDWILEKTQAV
Active calls of the source: *. The list is not random: actives were taken first. Their share in the collection is about 1.4%.

What do the screens show for `Cc1[nH]c2c(Cl)cccc2c(=O)c1CN1CCCC1`?
m-calpain inh: 21.7; Thrombin inh: 1.0; KLK5 inh: 5.5; Furin inhibitor: -20.1; FXIIa inh 1536: -0.6; FXIa inh: 1.3

What do the screens show for `COc1ccc(NS(=O)(=O)c2ccc(NS(=O)(=O)c3ccc(C)cc3)cc2)nn1`?
m-calpain inh: 8.8; Thrombin inh: 4.4; KLK5 inh: 64.6*; Furin inhibitor: -18.3; FXIIa inh 1536: 1.7; FXIa inh: -0.3

Results for Cc1ccc(OCc2n[nH]c(=S)n2C2CCCCC2)cc1 ?
m-calpain inh: 60.6*; Thrombin inh: -8.6; KLK5 inh: -24.8; Furin inhibitor: -15.8; FXIIa inh 1536: -9.1; FXIa inh: -6.8

Results for Brc1ccc(CSc2nnc(Cc3c[nH]c4ccccc34)o2)cc1 ?
m-calpain inh: 69.5*; Thrombin inh: -7.4; KLK5 inh: -19.2; Furin inhibitor: -10.3; FXIIa inh 1536: -1.2; FXIa inh: -7.0

What do the screens show for `Cc1ccc(O)c(NC2=C(Cl)C(=O)N(Cc3ccccc3)C2=O)c1`?
m-calpain inh: 9.0; KLK5 inh: -8.7; Furin inhibitor: -4.7; FXIIa inh 1536: 1.1; FXIa inh: -0.9

What do the screens show for `CC1=CC(C)(C)N2C(=O)C3(C(C#N)=C(N)Oc4cc(O)ccc43)c3c(C)c(C)cc1c32` (centres undefined)?
m-calpain inh: -3.2; Thrombin inh: 3.0; KLK5 inh: 1.3; Furin inhibitor: -14.9; FXIIa inh 1536: 13.2; FXIa inh: 0.1

Results for O=C(c1ccco1)N1CCN(C2CC(=O)N(c3ccc4c(c3)OCO4)C2=O)CC1 (centres undefined) ?
m-calpain inh: -14.0; Thrombin inh: -6.8; KLK5 inh: -7.0; Furin inhibitor: 31.5*; FXIIa inh 1536: 2.4; FXIa inh: -1.5

What do the screens show for `COc1ccc(N(C(=O)Cn2nnc(-c3ccccc3F)n2)C(C(=O)NCC2CCCO2)c2ccc(Cl)cc2)cc1` (centres undefined)?
m-calpain inh: 67.3*; Thrombin inh: -8.4; KLK5 inh: -1.2; Furin inhibitor: -24.9; FXIIa inh 1536: 4.2; FXIa inh: -2.9

What do the screens show for `CCCc1cc(-c2[nH]ncc2-c2ccc3c(c2)OCCCO3)c(O)cc1OC`?
m-calpain inh: 36.5; Thrombin inh: -1.4; KLK5 inh: -18.9; Furin inhibitor: -20.9; FXIIa inh 1536: 17.5; FXIa inh: 4.0

Results for CCN(CC)S(=O)(=O)c1ccc(C)c(NC(=S)NNC(=O)C2CC2)c1 ?
m-calpain inh: 76.4*; Thrombin inh: -3.9; KLK5 inh: -71.2; Furin inhibitor: -10.8; FXIIa inh 1536: 6.8; FXIa inh: 7.3

How did COc1ccccc1NC(=O)c1cc(S(=O)(=O)N2CCOCC2)ccc1Cl do in these assays?
m-calpain inh: -7.5; Thrombin inh: -5.1; KLK5 inh: -15.4; Furin inhibitor: 29.0*; FXIIa inh 1536: 9.8; FXIa inh: -0.2

How did C/C(=N\OC(=O)c1ccccc1)c1cc(-c2ccc(Cl)cc2)no1 do in these assays?
m-calpain inh: 14.1; Thrombin inh: -0.9; KLK5 inh: 36.9; Furin inhibitor: -15.9; FXIIa inh 1536: 7.8; FXIa inh: -7.8

How did O=C(Nc1cccc(C(F)(F)F)c1)N1CCN(C(=O)Nc2cccc(C(F)(F)F)c2)CC1 do in these assays?
m-calpain inh: 15.3; Thrombin inh: 20.8; KLK5 inh: 54.7*; Furin inhibitor: -9.1; FXIIa inh 1536: 26.7; FXIa inh: 15.2

What do the screens show for `Cn1nnc(NC(=O)c2ccc(C(C)(C)C)cc2)n1`?
m-calpain inh: -14.2; Thrombin inh: -2.8; KLK5 inh: -6.1; Furin inhibitor: -16.3; FXIIa inh 1536: 1.7; FXIa inh: -1.3

How did CSc1sc(C(=O)NCC2CC2)c(-c2cccs2)c1C#N do in these assays?
m-calpain inh: 38.3; Thrombin inh: -7.9; KLK5 inh: -5.4; Furin inhibitor: -7.8; FXIIa inh 1536: -1.0; FXIa inh: -4.0

How did CSc1nc(SCC(=O)NCc2ccco2)c2c3c(sc2n1)COC(C)(C)C3 do in these assays?
m-calpain inh: -209.5; Thrombin inh: -9.7; KLK5 inh: -29.4; Furin inhibitor: -27.0; FXIIa inh 1536: 6.5; FXIa inh: -0.6

What do the screens show for `CCC1CCCCN1C(=O)c1ccc(OC2CCN(C(=O)C3CC3)CC2)cc1` (centres undefined)?
m-calpain inh: 57.3*; Thrombin inh: 0.8; Furin inhibitor: -6.7; FXIIa inh 1536: 14.6; FXIa inh: 12.1

What do the screens show for `COc1ccc(OCC(=O)Nc2cccc3cccnc23)cc1`?
m-calpain inh: 20.0; Thrombin inh: -2.3; KLK5 inh: 7.3; Furin inhibitor: -6.4; FXIIa inh 1536: -2.7; FXIa inh: -5.8

How did N#Cc1nc(COc2ccc(Br)cc2)oc1NCCN1CCOCC1 do in these assays?
m-calpain inh: 9.7; Thrombin inh: 6.0; KLK5 inh: 45.3*; Furin inhibitor: -24.3; FXIIa inh 1536: -7.4; FXIa inh: 12.7

Results for Cc1cc(C)c(C(=O)N2CCCC(C(=O)c3cc(F)ccc3F)C2)o1 (centres undefined) ?
m-calpain inh: -8.4; Thrombin inh: -13.0; KLK5 inh: 0.8; Furin inhibitor: -13.1; FXIIa inh 1536: 6.4; FXIa inh: -1.0

Results for CCOC(=O)c1sc2ncn(/N=C/c3ccc(O)cc3)c(=O)c2c1C ?
m-calpain inh: 6.6; Thrombin inh: 25.0; KLK5 inh: 27.3; Furin inhibitor: -5.4; FXIIa inh 1536: 26.5; FXIa inh: 49.1*

Results for COc1ccc(S(=O)(=O)N2CCOCC2)cc1NC(=O)COC(=O)c1ccc(C)s1 ?
m-calpain inh: -21.8; Thrombin inh: 73.4*; KLK5 inh: -13.6; Furin inhibitor: -25.4; FXIIa inh 1536: 0.0; FXIa inh: -5.7

How did CS(=O)(=O)c1ccc(Cl)c(NC(=O)COC(=O)CNC(=O)c2ccccc2)c1 do in these assays?
m-calpain inh: 5.1; Thrombin inh: 15.4; KLK5 inh: 27.5; Furin inhibitor: 2.8; FXIIa inh 1536: 29.7; FXIa inh: 41.5*

Results for O=c1[nH]c(-[n+]2ccccc2)c(/C=N/NC([S-])=Nc2ccccc2)s1 ?
m-calpain inh: -14.0; Thrombin inh: -5.2; KLK5 inh: 44.0*; Furin inhibitor: 9.0; FXIIa inh 1536: 3.0; FXIa inh: -11.7

How did COc1ccc(C2c3c(-c4ccccc4O)n[nH]c3C(=O)N2Cc2ccco2)cc1OC (centres undefined) do in these assays?
m-calpain inh: -24.6; Thrombin inh: -0.5; KLK5 inh: -0.1; Furin inhibitor: -11.7; FXIIa inh 1536: 11.4; FXIa inh: -0.2

Results for CC(CCc1ccccc1)NC(=O)c1ccc(Cl)nc1 (centres undefined) ?
m-calpain inh: 10.4; Thrombin inh: -2.3; KLK5 inh: 0.2; Furin inhibitor: -21.0; FXIIa inh 1536: -1.1; FXIa inh: -7.8

Results for C[C@]12CCC(O)CC1CCC1C2CC[C@]2(C)C(c3cc(C(F)(F)F)n[nH]3)CCC12 (some centres undefined) ?
m-calpain inh: -8.1; Thrombin inh: -0.8; KLK5 inh: 4.1; Furin inhibitor: -3.7; FXIIa inh 1536: 8.7; FXIa inh: 2.2

What do the screens show for `COc1ccc(N2C(=S)N=C(Nc3ccccc3)C23CCCCC3)cc1`?
m-calpain inh: -13.3; Thrombin inh: 101.1*; KLK5 inh: 0.7; Furin inhibitor: -31.3; FXIIa inh 1536: 10.1; FXIa inh: -2.1

Source: PubChem BioAssay
